Screening results: PubChem, several laboratories
Sampled rows, rich in hits. Any-hit rate of the full collection: about 2.3%.
Arr AP2 block: blocks beta-arrestin peptide binding to AP2 adaptin | FITC-arrestin peptide / GST-AP2 beads, flow cytometry; AP2 beta2 appendage carries R879A mutation | inhibition, % at 10 µM | actives 0.31% (n = 340,000);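 active = inhibition above a set limit, near 3 SD of compounds lacking own fluorescence, cut at about 54% in these data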;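 also: plate controls were DMSO wells for no effect and 5 µM unlabelled arrestin peptide for full effect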
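System: GST-AP2 R879A glutathione beads | Also added: FITC-arrestin peptide, 50 nM | Times: 12 min plus 1 h, RT | Signal: Bead flow cytometry, FITC channel | Buffer or medium: PBS with 0.05% Tween 20 and 0.1% BSA | Read-out basis: Percent drop in bead-associated FITC signal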
Rtt109 HAT inh: blocks Candida albicans Rtt109/Vps75 acetyltransferase activity; Q5AAJ8; actives 0.16% (n = 330,000); inhibition, % at 34.9 µM; purified Rtt109/Vps75, ThioGlo CoA-SH fluorescence, 4 h;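 active = inhibition of at least 50% in every replicate; inconclusive = best replicate reaches 50% inhibition but some replicates fall short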
Target sequence (Q5AAJ8 whole entry, looked up): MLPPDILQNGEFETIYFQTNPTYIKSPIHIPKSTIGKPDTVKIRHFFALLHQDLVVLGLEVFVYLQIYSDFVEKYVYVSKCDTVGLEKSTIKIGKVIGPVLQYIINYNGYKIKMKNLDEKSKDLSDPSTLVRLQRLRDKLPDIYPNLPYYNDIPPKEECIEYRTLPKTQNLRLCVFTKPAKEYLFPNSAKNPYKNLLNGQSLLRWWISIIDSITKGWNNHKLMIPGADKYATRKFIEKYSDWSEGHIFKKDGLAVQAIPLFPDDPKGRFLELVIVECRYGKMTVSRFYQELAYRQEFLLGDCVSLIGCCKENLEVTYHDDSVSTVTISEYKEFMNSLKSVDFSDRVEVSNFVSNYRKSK
PfHsp90 yeast 2: inhibits growth of yeast expressing Plasmodium falciparum Hsp90. S. cerevisiae expressing PfHsp90, BacTiter-Glo ATP, 48 h; yeast lacking PDR1 and PDR3 efflux regulators. inhibition, % at 9.4 µM. actives 0.32% (n = 310,000). AID 504621;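 active = every replicate shows inhibition above about 80%, whatever the replicate mean, limit read from the data; inconclusive = mean inhibition reaches the set limit but some replicate falls short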;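 also: 0% = DMSO neutral controls and 100% = 20 µM radicicol positive controls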
HIV Env fusion: blocks HIV Env-driven cell-cell fusion | HeLa-JRFL Env/CEM21 cell fusion, luciferase | inhibition, % at 12.3 µM | actives 1.1% (n = 360,000);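 active = mean replicate inhibition score of at least 50 and every replicate individually at or above 50; inconclusive = only one of the two criteria met; inactive = mean below 50 and not all replicates reaching 50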;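 also: 0% = plate neutral controls and 100% = maraviroc near 300 nM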
PAX8 reporter: inhibitors of PAX8 transcriptional activity in RMG-I cells | actives 1.2% (n = 360,000) | inhibition, % at 12.6 µM | RMG-I TPO-luciferase reporter, SteadyGlo, 24 h;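 active = mean replicate inhibition at least 60% with every replicate also reaching 60%; inconclusive = only one of the two criteria is met; inactive = mean below 60% and not all replicates reaching 60%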;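 also: luciferase light reporting Pax8 driven TPO promoter activity; plate controls were median of neutral control wells for no effect and mitoxantrone controls for full effect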
Glyco luc inh: blocks N-linked glycosylation in D54 reporter cells. D54 ERlucT glycosylation luciferase reporter, 24 h; percent of 100 nM tunicamycin response. reporter increase, % at 12.5 µM. actives 0.23% (n = 360,000);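 active = mean luciferase reporter signal, scaled so untreated is 0 and the glycosylation-blocking control 100, at or above a set limit in every replicate; inconclusive = mean reaches the limit but not every replicate does; inactive = mean below the limit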;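 also: luciferase carries N-glycosylation sites so blocking glycosylation raises the light; 0% = median of neutral control wells and 100% = median of 100 nM tunicamycin wells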
Starred values were filed as active, the others as inactive; ? = inconclusive; nt = not tested or not shown; [ ] = another dose, or the depositor's remark.

SMILES	Arr AP2 block	Rtt109 HAT inh	PfHsp90 yeast 2	HIV Env fusion	PAX8 reporter	Glyco luc inh
CC=Cc1ccc2n(c1=O)C[C@H]1[C@H](CO)[C@@H](C(=O)N3CCCCC3)[C@@H]2N1C(=O)C1CCC1 (mixture of isomers)	nt	nt	nt	-18[16.7 µM]	nt	nt
CN(C(=O)CSc1nc(O)cc(=O)n1-c1ccccc1F)c1ccccc1	13	11	-2	65*	10	2
Cc1cc(Nc2ccc3c(c2)OCCO3)c2ccccc2n1	-2	-4	7	nt	88*	1
CCCCCCCC/C=C\CCCCCCCC(=O)NCCO	23	11	109*	-44	56	-1
CC(C)(C)C1CCc2c(sc(NC(=O)CSc3nnc(-c4ccccc4)o3)c2C#N)C1 (centres undefined)	38	56*	6	10	4	2
N#Cc1cccc(-c2ccc([C@H]3[C@@H](CO)N4CCCCN(C(=O)Nc5ccc(F)cc5)C[C@@H]34)cc2)c1	nt	nt	nt	nt	26	nt
C[C@@H]1CN([C@H](C)CO)C(=O)c2cc(NC(=O)Nc3ccc(C(F)(F)F)cc3)ccc2O[C@@H](C)CCCCO[C@@H]1CN(C)Cc1ccc(Cl)c(Cl)c1	nt	nt	nt	8[16.7 µM]	86*	nt
O=C(CSc1nc(-c2ccco2)cc(C(F)(F)F)n1)Nc1ccccc1C(F)(F)F	1	-2	-44	74*	nt	16
CCN(c1ccccc1)S(=O)(=O)c1ccc(C(=O)Nc2c(C)n(C)n(-c3ccccc3)c2=O)cc1	8	15	nt	57*	7	4
O=S(=O)(/C=C/c1ccccc1)NC1CCCCCCC1	-4	-13	88*	13	12	1
CC1(c2nnc(Cc3ccccc3)o2)CC(c2cccc([N+](=O)[O-])c2)=NO1 (centres undefined)	2	-5	6	-5	5	2
Cc1ccccc1NC1=C/C(=N\S(=O)(=O)c2ccc(C(=O)O)cc2)c2ccccc2C1=O	17	9	-18	5	4	4
COc1cc(CNc2ccc(O)cc2)cc(Br)c1OCc1ccccc1F	19	7	-3	nt	nt	-2
CO[C@H]1O[C@H](CO)[C@@H](OC(=O)Nc2ccc3c(c2)OCO3)[C@H](OC(=O)Nc2ccccc2)[C@H]1OC(=O)Nc1ccccc1	nt	nt	nt	6[16.7 µM]	25	nt
O=C(c1cc(COc2ccc3ncccc3c2)on1)N1CCC[C@H]1CO	-14	6	11	59*	-24	nt
C[C@H](CO)N1C[C@H](C)[C@@H](CN(C)C(=O)Cc2ccncc2)Oc2ncc(C3=CCCC3)cc2C1=O	nt	nt	nt	1[16.7 µM]	-3	nt
C[C@H](NC(=O)C[C@@H]1CC[C@@H]2[C@H](COC[C@H](O)CN2C(=O)Nc2cccc(F)c2)O1)c1ccccc1	nt	nt	nt	nt	-32	nt
C[C@@]12C(=O)N(c3cccc(F)c3)C(=O)N1[C@H](c1ccc(F)cc1)[C@@H]1C(=O)N(C3CCCCC3)C(=O)[C@@H]12	1	23	nt	nt	nt	0
C[C@H](CO)N1C[C@H](C)[C@@H](CN(C)Cc2ccc(C(=O)O)cc2)Oc2ccc(NC(=O)C3CCCCC3)cc2CC1=O	nt	nt	nt	-2[16.7 µM]	13	nt
C[C@@H]1CN([C@H](C)CO)C(=O)c2cc(NC(=O)CCCN(C)C)ccc2O[C@@H](C)CCCCO[C@H]1CN(C)C(=O)Nc1ccc(F)cc1	nt	nt	nt	13[16.7 µM]	9	nt
CCc1ccccc1NC(=O)CN(C)C(=O)Cn1ncc(Cl)c(Cl)c1=O	4	4	9	-143	68*	-8
Cc1ccc(C(C(=O)NC2CCCC2)N(Cc2ccc(F)cc2)C(=O)c2snc(C(N)=O)c2N)o1 (centres undefined)	-6	0	0	65*	4	-4
Cc1nc2sc(C(c3ccco3)N3CCN(C(c4ccccc4)c4ccccc4)CC3)c(O)n2n1 (centres undefined)	-8	6	3	-110	88*	-2
C[C@H](CO)N1C[C@H](C)[C@H](CN(C)Cc2ccncc2)Oc2c(NC(=O)Nc3ccc(F)cc3)cccc2C1=O	nt	nt	nt	0[16.7 µM]	-11	nt
CCOc1ccc(/C=C/C(=O)c2ccccc2)cc1OC	-13	-5	5	2	-173	26*
SMILES	Arr AP2 block	Rtt109 HAT inh	PfHsp90 yeast 2	HIV Env fusion	PAX8 reporter	Glyco luc inh
CNC(=O)c1nnsc1S(=O)(=O)c1ccc(Cl)cc1	5	2	-118	13	107*	-14
Cc1cc(C)nc(Nc2ccc(O)cc2)n1	-17	-5	-33	-7	1	1
CO[C@@H]1CN(C)C(=O)c2ccc(NC(=O)C3CCCC3)cc2OC[C@H](C)N(CCC(F)(F)F)C[C@@H]1C	nt	nt	nt	-22[16.7 µM]	nt	nt
CO[C@H]1CN(C)C(=O)c2cc(NC(=O)c3ccc(F)cc3)ccc2OC[C@@H](C)N(C(=O)CN(C)C)C[C@H]1C	nt	nt	nt	-5[16.7 µM]	-1	nt
Cc1cc(C)nc(Sc2nc(Nc3ccccc3)nc(Sc3nc(C)cc(C)n3)n2)n1	25	0	7	7	61*	0
CCCC(=O)NC(c1ccc(C)cc1)c1ccc2cccnc2c1O (centres undefined)	-4	-1	113*	nt	nt	-11
Cc1cccc(N2CCN(C(=O)c3ccc4ncsc4c3)CC2)c1C	-11	9	-11	-86	-4	13
O=C(CCCN1C(=O)/C(=C/c2ccccc2Cl)SC1=S)Nc1cccnc1	2	9	-28	24	81*	1
C[C@H]1CCCCO[C@H](CN(C)Cc2ccc(Cl)c(Cl)c2)[C@@H](C)CN([C@@H](C)CO)C(=O)c2cc(NC(=O)Nc3ccccc3)ccc2O1	nt	nt	nt	39[16.7 µM]	85*	nt
Cc1cc(C)c2nc(NNC(=O)c3ccc(S(=O)(=O)N4CCc5ccccc5C4)cc3)sc2c1	1	-3	45	-122	62*	-10
O=C(NCc1ccccc1)[C@@H]1CCCN1C(=O)[C@@H]1CCCN1C(=O)c1cccc2ccccc12	nt	nt	nt	75*	0	nt
CCOc1ccc(S(=O)(=O)N2CCN(C(=O)c3cc([N+](=O)[O-])ccc3N3CCOCC3)CC2)cc1	24	11	8	nt	9	2
C#CCNC(=O)C1=C[C@H](c2ccc(C#C)cc2)C[C@H](OCCCCO)O1	nt	nt	nt	-15[16.7 µM]	-25	nt
O=C(N[C@H]1C=C[C@H](CC(=O)N2CCc3ccccc3C2)O[C@H]1CO)C1CC1	nt	nt	nt	21[16.7 µM]	4	nt
CO[C@@H]1CN(C)C(=O)c2cc(NC(=O)c3ccccc3F)ccc2OC[C@H](C)N(C(=O)c2ccccc2F)C[C@@H]1C	nt	nt	nt	nt	15	nt
COc1ccc(NC(=O)/C=C/c2cc(Br)ccc2OC)cc1	25	-4	3	nt	nt	-2
C[C@H](CO)N1C[C@H](C)[C@H](CN(C)Cc2ccc(C(F)(F)F)cc2)OCc2ccccc2-c2ccccc2C1=O	nt	nt	nt	nt	21	nt
CC(C)(C)c1ccc(C(=O)NNC(=O)c2cccc(Br)c2)cc1	15	-1	6	-75	nt	203*
